Marks after values point to notes of the source that are not given here.
Tests used:
[1] = Rat EFD study: maternal and fetal plasma toxicokinetics; format: in vivo
[2] = test system: JAK1, JAK2, JAK3, and TYK2; conditions: ref Sandborn et al., 2020; cited from earlier work
[3] = Exposure comparisons stated jointly for several nonclinical species; format: in vivo, rat, dog, rabbit
beagle dogs = assay: Dog 4-, 13-, 39-week repeat-dose general toxicity studies; format: in vivo
[4] = as above; format: in vivo; conditions: both, beagle, dog, in vivo, oral
[5] = test system: Time-mated female rabbits; assay: Rabbit embryo–fetal development; format: in vivo; conditions: for Corpora lutea (mean ± SD) / Implantation sites (mean ± SD) / Preimplantation loss (mean ± SD) / Total resorptions (mean ± SD) / Females with live fetuses / Pregnant females: rabbit EFD; for Females with live fetuses / Pregnant females: 22 total females
Outline: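 Time-mated female rabbits, 6–8 months old at dosing start, gavaged daily (10 ml/kg) with vehicle or 10, 30 or 60 mg/kg/day test compound over GDs 7–19; n = 22/group plus a toxicokinetic group. Cesarean-section endpoints: corpora lutea, implantation sites, preimplantation loss, resorptions. Fetuses weighed and examined externally, viscerally and, after evisceration and Alizarin Red S staining, skeletally. Fetal weights analysed by ANCOVA with Dunnett's test, litter size as covariate.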

[6] = dog, 39-week study, 100 mg/kg/day
[7] = dog, 39-week study, 100 mg/kg/day, reversible
[8] = dog, 39-week study, 30 and 100 mg/kg/day

## Cc1cc(Nc2cc3ncccc3c(N[C@@H]3C[C@H]4CC[C@@H](C3)N4CCC#N)n2)n[nH]1 [izencitinib, Izencitinib]
[1]; rat fetuses, below lower limit of quantitation
  fetal plasma concentrations, all other samples: < 1 ng/mL
[1]; rat, fetal plasma, oral, 1000 mg/kg/day
  concentration at 3 h: 1.18 ng/mL
[2]
  human cellular JAK IC50 range, uncorrected: 0.01273 to 0.08031 µg/mL
[3]; rat and dog general toxicity studies, each study, vs human 300 mg QD
  nonclinical:clinical systemic exposure (AUC) ratio at the NOAEL dose: 6- to 18 fold
[3]; rat and rabbit EFD studies
  fetal exposure: negligible
  maternal plasma Cave:JAK IC50 ratio: 2–6 ×
[3]; rat and rabbit EFD, highest dose tested
  Cave:uncorrected IC50 ratio: ≥ 2 ×
Beagle dogs; all dog studies
  effects on ophthalmology, electrocardiography, food consumption, urinalysis: No effects
Beagle dogs; dog 4-week study, 300 mg/kg/day, after 12–13 days
  tolerability: not tolerated
Beagle dogs; dog 4-week study, 300/100 mg/kg/day, days 18 and 19
  early euthanasia: 3 dogs
Beagle dogs; dog 39-week study, 100 mg/kg/day, at 25–26 weeks, skin observations
  early euthanasia: 2 dogs
Beagle dogs; dog repeat-dose studies, up to highest tested doses
  organ weights and microscopic findings in male reproductive tissues: no microscopic findings
Beagle dogs; dog repeat-dose toxicity studies, any dose
  effects on lipid levels: no effects
Beagle dogs; dog, 4- and 13-week studies
  dose with decreased hematopoietic and lymphoid cellularity (microscopic): ≥ 100 mg/kg/day
Beagle dogs; dog, 4- and 13-week studies, 100 mg/kg/day, reversible
  red blood cell parameters, change: 0.82–0.85 ×
Beagle dogs; dog, 4- and 13-week studies, any dose
  changes in reticulocyte levels: No changes
Beagle dogs; dog, 4 weeks
  no observed adverse effect level: 30^c mg/kg/day
Beagle dogs; dog, 4 weeks, end of dosing phase
  effects on white blood cell parameters: No significant effects
Beagle dogs; dog, 13- and 39-week studies, 100 mg/kg/day
  fibrinogen levels, change: 1.3–1.4 ×
Beagle dogs; dog, 13 weeks
  effects on white blood cell, lymphocyte, or neutrophil counts: No izencitinib-related effects
  no observed adverse effect level: 30^c mg/kg/day
Beagle dogs; dog, 13 weeks, 100 mg/kg/day, reversible
  platelets, change: 1.5 ×
Beagle dogs; dog, 39-week study
  dose with decreased hematopoietic and lymphoid cellularity (microscopic): ≥ 30 mg/kg/day
Beagle dogs; [6]
  red blood cell parameters, change: 0.76–0.79 ×
  tolerability: not tolerated
Beagle dogs; dog, 39-week study, 100 mg/kg/day, after recovery
  hemoglobin levels, change: 0.87 ×
Beagle dogs; dog, 39-week study, 100 mg/kg/day, recovery animals
  white blood cell counts, change: 1.3 ×
Beagle dogs; [7]
  helper T cells (immunophenotyping), change: 0.71 ×
  lymphocyte counts, change: 0.70 ×
  total T cells (immunophenotyping), change: 0.71 ×
  total lymphocytes (immunophenotyping), change: 0.70 ×
Beagle dogs; dog, 39-week study, 100 mg/kg/day, without reversibility in 4-week recovery
  B cells (immunophenotyping), change: 0.59 ×
Beagle dogs; [8]
  neutrophils, change: 1.3–1.5 ×
  platelets, change: 1.3–2.2 ×
Beagle dogs; dog, 39-week study, 30 and 100 mg/kg/day, after recovery
  hematocrit, change: 0.90–0.92 ×
Beagle dogs; dog, 39-week study, 30 and 100 mg/kg/day, reversible
  reticulocytes, change: 0.45–0.51 ×
Beagle dogs; dog, 39 weeks, 30 mg/kg/day
  red blood cell parameters, change: 0.90–0.91 ×
Beagle dogs; dog, 39 weeks, 30 mg/kg/day, end of dosing phase
  white blood cell counts, change: 1.2 ×
Beagle dogs; dog, any dose, 3 studies
  effects on prothrombin time or activated partial thromboplastin time: No effects
Beagle dogs; dog, up to 100 mg/kg/day, all 3 studies
  microscopic findings in GI tissues: no adverse microscopic findings
[4]
  NOAEL at 39 weeks: 30 mg/kg/day
[5]; rabbit
  effects on fetal parameters: no effects
[5]; 10 mg/kg/day oral GDs 7–19
  Corpora lutea (mean ± SD): 10 ± 1.7
  Implantation sites (mean ± SD): 10 ± 1.6
  Preimplantation loss (mean ± SD): 1.0 ± 0.8
  Total resorptions (mean ± SD): 0 ± 0.4
  Females with live fetuses: 20
  Pregnant females: 22
[5]; 30 mg/kg/day oral GDs 7–19
  Corpora lutea (mean ± SD): 11 ± 2.0
  Implantation sites (mean ± SD): 10 ± 1.9
  Preimplantation loss (mean ± SD): 1.0 ± 0.9
  Total resorptions (mean ± SD): 0 ± 0.4
  Females with live fetuses: 21
  Pregnant females: 21
[5]; 60 mg/kg/day oral GDs 7–19
  Corpora lutea (mean ± SD): 11 ± 2.3
  Implantation sites (mean ± SD): 10 ± 2.8
  Preimplantation loss (mean ± SD): 1.0 ± 1.5
  Total resorptions (mean ± SD): 1 ± 1.6
  Females with live fetuses: 21
  Pregnant females: 22
[5]; rabbit, any dose
  effects on cesarean section parameters: no adverse effects
[5]; rabbit, up to 60 mg/kg/day
  tolerability: well tolerated
